Screening results deposited in PubChem by The Scripps Research Institute Molecular Screening Center.
OPRM1-OPRD1 inv: inverse agonists of MOR-DOR heterodimerization, primary screen, cell-based, luminescence. actives 0.21% (n = 340,000). cell-based MOR-DOR heterodimer luminescence, inverse agonism. inhibition, % at 9.3 µM. Mu-type opioid receptor (Homo sapiens) + Delta-type opioid receptor (Homo sapiens), …; in the data active means inhibition above about 22%, passing the limit was not always enough;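 further: 0% = cells with DMSO and 100% = wells without cells with DMSO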
Target sequence (P35372 whole entry, looked up): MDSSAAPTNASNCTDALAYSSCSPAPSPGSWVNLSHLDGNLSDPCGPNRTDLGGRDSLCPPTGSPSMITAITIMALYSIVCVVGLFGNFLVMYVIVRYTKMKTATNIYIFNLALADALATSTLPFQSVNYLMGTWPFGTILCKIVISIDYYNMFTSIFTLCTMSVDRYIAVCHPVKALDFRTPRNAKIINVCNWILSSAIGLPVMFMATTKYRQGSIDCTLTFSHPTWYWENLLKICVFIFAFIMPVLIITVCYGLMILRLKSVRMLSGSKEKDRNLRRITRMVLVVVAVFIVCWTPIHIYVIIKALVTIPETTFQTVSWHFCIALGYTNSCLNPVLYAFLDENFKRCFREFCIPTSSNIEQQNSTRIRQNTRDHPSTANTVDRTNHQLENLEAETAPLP
Target sequence (P41143 whole entry, looked up): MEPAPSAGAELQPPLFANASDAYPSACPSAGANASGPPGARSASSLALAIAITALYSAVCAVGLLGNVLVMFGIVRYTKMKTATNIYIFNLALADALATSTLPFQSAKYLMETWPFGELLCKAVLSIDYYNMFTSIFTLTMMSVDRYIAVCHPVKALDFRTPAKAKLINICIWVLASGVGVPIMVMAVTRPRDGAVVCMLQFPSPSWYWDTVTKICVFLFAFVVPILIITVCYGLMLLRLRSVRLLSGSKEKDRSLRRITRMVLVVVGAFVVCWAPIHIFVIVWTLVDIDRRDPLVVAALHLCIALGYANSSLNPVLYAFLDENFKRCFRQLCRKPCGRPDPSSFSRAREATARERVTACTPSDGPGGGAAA
MC4R ag barr: MC4R agonists recruiting beta-arrestin, primary screen, cell-based, luminescence, agonist arm of biased-ligand search; U2OS MC4R beta-arrestin complementation; percent of melanotan II response, DMSO zero; Melanocortin receptor 4 (Homo sapiens), P32245; activation, % at 8.9 µM; actives 0.98% (n = 360,000);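 active means activation above a per-plate cutoff, the mean activation of sample wells on that plate plus 3 SD, cut at about 8% in these data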
MOR-DOR ag: agonists of OPRM1-OPRD1 heterodimerization, primary screen, cell-based, luminescence; actives 0.3% (n = 340,000); cells; AID 504326, 2011; activation, % at 9.3 µM; Mu-type opioid receptor (Homo sapiens) + Delta-type opioid receptor (Homo sapiens), …; in the data active means activation above about 18%;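 further: 0% = vehicle-treated cells and 100% = reference agonist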
HTR5A ag: HTR5A agonists in luminescence cell assay, primary screen, counter-screen for OPRM1-OPRD1 heterodimer agonist project, full-deck HTS; 5-hydroxytryptamine receptor 5A (Homo sapiens), P47898; cell-based; activation, % at 9.3 µM; actives 0.61% (n = 340,000); AID 504692, 2011; in the data active means activation mostly above about 9.5%, no sharp cut-off; inactive means mostly below about 7.6%;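 further: 0% = cells with vehicle only and 100% = reference agonist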
MC4R antag cAMP: MC4R antagonists of cAMP signaling, primary screen, cell-based, TR-FRET, antagonist arm of biased-ligand search | Melanocortin receptor 4 (Homo sapiens), P32245 | MC4R-expressing cells, MTII-stimulated cAMP, LANCE TR-FRET | inhibition, % at 6.5 µM | actives 0.48% (n = 360,000) | AID 540295, 2011;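 active means inhibition above its plate's cutoff, the mean of tested wells on that plate plus 3 SD, cut at about 29% in these data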;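 further: 0% = Melanotan II alone and 100% = Melanotan II plus saturating MCL0020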
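system = U2OS cells with stable human MC4R expression | also added = Melanotan II challenge after compound preincubation | dosing = one concentration, 6.5 µM nominal | incubation = compound 30 min, challenge 1 h, detection 1 h | measured by = TR-FRET with Eu-cAMP and labeled anti-cAMP, 671 nm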
HTR5A inv ctr: HTR5A inverse agonists in luminescence cell assay, primary screen, counter-screen for OPRM1-OPRD1 heterodimer inverse agonist project, full-deck HTS; 5-hydroxytryptamine receptor 5A (Homo sapiens), P47898; HTR5A cell line, inverse agonism; inhibition, % at 9.3 µM; actives 0.083% (n = 340,000); in the data active means inhibition mostly above about 23%, no sharp cut-off; inactive means mostly below about 18%;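 further: 0% = cells with DMSO and 100% = no-cell wells with DMSO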
Starred values were filed as active, the others as inactive; / = not tested or not shown. The list is not random: actives were taken first. Their share in the collection is about 2.4%.

SMILES	OPRM1-OPRD1 inv	MC4R ag barr	MOR-DOR ag	HTR5A ag	MC4R antag cAMP	HTR5A inv ctr
CN(C)S(=O)(=O)c1ccc(Cl)c(NC(=O)COC(=O)/C=C/c2ccco2)c1	-9	2	2	4	13	-10
C=CC[C@H](CC(=O)N[C@H](CO)Cc1ccccc1)C(=O)N[C@H](COC(=O)[C@@H](CC=C)CC(=O)OC(C)(C)C)Cc1c[nH]c2ccccc12	-34	8.3*	6	-2	11	5
CNCCCCOc1ccccc1-c1ccccc1	0	2	0	9.9*	5	11
COc1ccc2sc(N(CCCN(C)C)C(=O)c3ccc(S(=O)(=O)N4CCc5ccccc5C4)cc3)nc2c1	-124	32*	23*	14*	2	-34
COCCN(C(=O)CCc1ccccc1OC)c1nnc(-c2cccnc2)s1	12	-1	-2	0	7	-30
COc1ccc(S(=O)(=O)N2CCC(C(=O)NN3CCCCC3)CC2)cc1	/	1	/	/	-1	/
C=C(C)Cn1c(SCC)nc2ccccc2c1=O	-33	1	6	12*	1	7
C=CCNC(=O)c1ccc(Cn2cc(C(F)(F)F)ccc2=O)cc1	13	-1	-3	4	14	-14
Cn1c(SCC(=O)c2ccccc2)nc2cccnc21	-11	-1	2	9.7*	15	12
COc1c(Cl)cc(Cl)cc1C(=O)Nc1ccc(NC(=O)c2cccs2)cc1	-7	9.7*	1	3	22	-6
O=C(O)c1ccc(CSc2nnc(SCc3ccccc3)s2)cc1	4	-1	-1	-2	6	-31
CN(Cc1ccccc1)C(=O)C1CCN(S(=O)(=O)c2cc([N+](=O)[O-])ccc2Cl)CC1	-63	4	13	13*	-8	-32
C[C@H](NC(=O)c1nc[nH]c1C(=O)N1CCN(c2ccccc2)CC1)C(=O)OCc1ccccc1	8	0	-1	-1	3	6
O=C(OCn1ncc(Cl)c(Cl)c1=O)c1ccc(C(F)(F)F)cc1	-15	1	3	-4	33*	2
CCCCOc1ccc(C)cc1CN(CCO)CCO	-8	0	1	0	1	1
Cc1ccc2cc(NC(=O)c3cccc(F)c3)ccc2n1	1	1	0	5	3	-31
O=C(c1cccc(C(F)(F)F)c1)C1CCCN(Cc2cccc(OCCO)c2)C1 (stereo not drawn)	-10	-3	2	13*	5	-33
CCC1CCCCN1CCCNC(=O)c1ccc2c(c1)c(C)c(C)n2C (stereo not drawn)	12	-3	-2	-1	-2	4
Cc1ccccc1C(=O)c1ccc2c(c1)n(C)c(=O)n2C	-2	3	0	12*	5	19
O=C(c1ccccc1)c1c2c(cc3sc4ccccc4[n+]13)-c1cccc3cccc-2c13	-481	26*	90*	33*	-25	-64
O=c1[nH]c(SCc2ccccc2)nc2[nH]ncc12	7	0	-1	3	4	-11
O=C(c1cccs1)N1CCN(Cc2cccc([N+](=O)[O-])c2)CC1	21	0	-4	0	-7	-1
Cc1c(NCc2nc3ccccc3[nH]2)c(=O)n(-c2ccccc2)n1C	8	0	-1	12*	-9	-21
C(=N/Nc1nc(-c2ccccc2)cc(-c2ccccc2)n1)/c1cccnc1	-15	-2	3	4	12	14
Cc1c(C)n(Cc2ccccc2)c2ccc(C(=O)NCCCN3CCOCC3)cc12	15	-2	-3	3	-2	-5
SMILES	OPRM1-OPRD1 inv	MC4R ag barr	MOR-DOR ag	HTR5A ag	MC4R antag cAMP	HTR5A inv ctr
CC(=O)N1CCN(C(=O)c2ccc(NS(=O)(=O)c3ccc4[nH]c(=O)[nH]c4c3)cc2)CC1	2	0	0	0	0	-16
Cc1ccc(C(=O)N/N=C/c2cc(Br)ccc2O)cn1	-5	-2	1	10*	20	-38
COCCN(C(=O)COC(=O)CCC(=O)c1ccc(Cl)cc1)c1c(N)n(Cc2ccccc2)c(=O)[nH]c1=O	14	-2	-3	-2	4	20
CN1CCN(C(=S)SCc2nc(N)nc(Nc3ccc(F)cc3)n2)CC1	3	-1	0	11*	3	-29
O=C(NNS(=O)(=O)c1ccc(Cl)cc1)c1cccs1	3	0	0	2	2	16
Cc1ccc2oc(/N=C(\N)NC(=O)C3CC3)nc2c1	-8	-1	2	6	-11	-15
COc1ccc(CC(=O)Nc2ccc(-c3nc4cc(C)ccc4o3)c(O)c2)cc1OC	-3	0	1	14*	20	5
CS(=O)(=O)c1ncc(Cl)c(C(=O)Nc2ccc(OC(F)F)cc2)n1	35*	-2	-7	-3	12	10
COCCN1CCN(Cc2nc(Cc3ccc(OC)c(OC)c3)no2)CC1	12	-1	-2	0	12	0
Cc1ccc(NS(=O)(=O)c2ccc(NC(=O)c3cccs3)cc2)cc1	-38	4	7	8.3*	12	-10
Cn1nccc1NC(=O)COCC(=O)O	12	-2	-2	-5	-1	17
O=C(/C=C/c1ccco1)NC(=S)Nc1ccc(N2CCOCC2)c(Cl)c1	18	22*	-4	-1	-29	-9
